From ChEMBL document CHEMBL3112542, “Synthesis of triazole-functionalized 2-DOS analogues and their evaluation as A-site binders” (Bioorg Med Chem Lett, 2014) come the findings set out here.

Test [1] can be described thus: Binding affinity to 2AP-labeled duplex RNA oligonucleotide ribosomal decoding site (unknown origin) by fluorescence spectrophotometry. In short, it runs like this: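 Decoding-site RNA model oligonucleotide with 2-aminopurine replacing flexible A1492. Binding followed by enhancement of 2AP fluorescence emission. Values averaged from 3 replicate experiments per compound (10%).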

Another test deals with Escherichia coli. The test is described as follows: Antimicrobial activity against Escherichia coli ATCC 25922 after 18 hrs by microdilution method. To be noted: ATCC 25922, 18 h. The format is functional.
Test [2] in a line: Binding affinity to Escherichia coli rRNA A site after 30 mins by luciferase transcription/translation assay. In a few lines: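 Coupled bacterial transcription-translation run in E. coli extract. IC50 taken from 2 replicate experiments per compound, each in duplicate (14%).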
The next test concerns Pseudomonas aeruginosa. In words: Antimicrobial activity against Pseudomonas aeruginosa ATCC 27853 after 18 hrs by microdilution method. Format: functional. The conditions noted are these: ATCC 27853, 18 h.
The next test concerns Staphylococcus aureus. In words: Antimicrobial activity against Staphylococcus aureus ATCC 29213 after 18 hrs by microdilution method. Format: functional. To be noted: ATCC 29213, 18 h.

Values after ≈ are worked out from the molar mass of the structure shown.

Regarding `N[C@H]1C[C@@H](n2cc(CO)nn2)[C@H](O)[C@@H](O)[C@@H]1O`, the EC50 entry in test [1] is “Not Active”. The minimum inhibitory concentration (MIC) against Escherichia coli is more than 700 µg/mL; in the test on Pseudomonas aeruginosa, more than 700 µg/mL; against Staphylococcus aureus, 88 µg/mL (≈ 360 µM). The same compound yielded a half-maximal inhibitory concentration (IC50) in test [2] of 468 µM.
As to `NCC[C@H](O)C(=O)N[C@H]1C[C@@H](N)[C@H](O)[C@@H](O)[C@@H]1O`, the concentration for a half-maximal effect (EC50) in test [1] (read-out: EC50) is 8.7 µM. Further, the MIC with Escherichia coli was more than 840 µg/mL; in the test on Pseudomonas aeruginosa, more than 840 µg/mL; against Staphylococcus aureus, 52.5 µg/mL (≈ 199 µM). Besides, in test [2], the IC50 stood at 475 µM.
Regarding `NCC[C@H](O)C(=O)N[C@H]1C[C@@H](n2cc(CO)nn2)[C@H](O)[C@@H](O)[C@@H]1O`, the EC50 entry in test [1] is recorded as “Not Active”. Besides, the results for the MIC in the test on Escherichia coli, in the test on Pseudomonas aeruginosa and in the test with Staphylococcus aureus were more than 1000 µg/mL, more than 1000 µg/mL and 60 µg/mL (≈ 174 µM), respectively. For the same compound, the IC50 in test [2] was found to be 66.5 µM.
In the case of `NCCCC(=O)N[C@H]1C[C@@H]2[C@H](OCc3cnnn32)[C@@H](O)[C@@H]1O`, the EC50 in test [1] (read-out: EC50) was found to be 22.4 µM. Also, the minimal inhibitory concentration (MIC) was more than 870 µg/mL against Escherichia coli, more than 870 µg/mL in the test with Pseudomonas aeruginosa and 109 µg/mL (≈ 350 µM) in the test with Staphylococcus aureus. This compound showed a concentration for half-maximal inhibition (IC50) in test [2] of 55.5 µM.
For `NCC[C@H](O)C(=O)N[C@H]1C[C@@H]2[C@H](OCc3cnnn32)[C@@H](O)[C@@H]1O`, the EC50 in test [1] (read-out: EC50) turned out to be 0.017 µM. Moreover, the MIC was more than 820 µg/mL against Escherichia coli, more than 820 µg/mL with Pseudomonas aeruginosa and 102 µg/mL (≈ 312 µM) in the test with Staphylococcus aureus. The compound also returned a half-inhibitory concentration (IC50) in test [2] of 104 µM.
Turning to `N[C@@H]1C[C@H](N)[C@@H](O)[C@H](OCc2cn(CCO)nn2)[C@H]1OCC(=O)N1CCCCC1`, in test [1] (read-out: EC50), the EC50 is 3 µM. The values for the minimum inhibitory concentration (MIC) in the test with Escherichia coli, against Pseudomonas aeruginosa and against Staphylococcus aureus were more than 1000 µg/mL, more than 1000 µg/mL and 129 µg/mL (≈ 313 µM), respectively. In addition, the IC50 in test [2] turned out to be 730 µM.
For the compound `N[C@@H]1C[C@H](NC(=O)NCCO)[C@@H](O)[C@H](OCC(=O)N2CCOCC2)[C@H]1OCc1cn(CCO)nn1`, the EC50 in test [1] (read-out: EC50) turned out to be 62 µM. Moreover, the values for the MIC in the test on Escherichia coli, with Pseudomonas aeruginosa and against Staphylococcus aureus were 235 µg/mL (≈ 469 µM), 157 µg/mL (≈ 313 µM) and 78 µg/mL (≈ 156 µM), respectively. This compound showed a concentration for half-maximal inhibition (IC50) in test [2] of 22.6 µM.
On to `N[C@H]1C[C@@H]2[C@H](OCc3cnnn32)[C@@H](O)[C@@H]1O` (single isomer, unassigned), for which the EC50 in test [1] (read-out: EC50) came to 53 µM. Moreover, the minimum inhibitory concentration (MIC) in the test on Escherichia coli is 283 µg/mL (≈ 1250 µM); in the test with Pseudomonas aeruginosa, 283 µg/mL (≈ 1250 µM); against Staphylococcus aureus, more than 565 µg/mL. In test [2], the 50% inhibitory concentration (IC50) came to 317 µM.
